# Only some compounds are listed: those with a hit (about 2.3% of all), similar ones and a draw of the others.
# HNF4A DNA FP – change in binding of human HNF4A to DNA, primary screen, biochemical, fluorescence polarization, FITC-DNA; 0.3% of 360,000 active; Hepatocyte nuclear factor 4-alpha (Homo sapiens), P41235; 1 h; activity change, % at 10 µM; in the data active means activity change above about 30%, passing the limit was not always enough
# Target sequence (P41235 whole entry, looked up): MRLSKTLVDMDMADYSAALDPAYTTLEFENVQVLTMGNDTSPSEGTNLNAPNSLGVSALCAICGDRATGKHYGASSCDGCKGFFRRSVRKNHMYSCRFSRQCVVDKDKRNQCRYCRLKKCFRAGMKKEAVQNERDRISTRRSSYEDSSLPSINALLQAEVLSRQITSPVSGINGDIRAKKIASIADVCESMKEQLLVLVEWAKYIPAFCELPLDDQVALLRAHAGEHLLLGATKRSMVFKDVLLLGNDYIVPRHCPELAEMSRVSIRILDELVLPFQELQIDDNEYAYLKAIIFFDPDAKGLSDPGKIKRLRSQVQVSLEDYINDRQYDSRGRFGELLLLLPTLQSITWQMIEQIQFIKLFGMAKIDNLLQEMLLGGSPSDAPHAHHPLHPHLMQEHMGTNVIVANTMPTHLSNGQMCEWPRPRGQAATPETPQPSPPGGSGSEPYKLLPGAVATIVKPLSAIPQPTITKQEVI
# Rpn11 inh – Rpn11 (PSMD14) deubiquitinase inhibitors, primary screen, biochemical, fluorescence polarization, uHTS; human 26S proteasome, Ub4-pepOG fluorescence polarization; 20S core pre-blocked with epoxomicin; inhibition, % at 20 µM; 0.59% of 360,000 active; AID 588493, 2011;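 active means inhibition at 20 µM, scaled to each plate's controls, above about 33%, limit read from the data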
# CSN deneddyl inh – inhibitors of CSN-mediated cullin deneddylation, primary screen, biochemical, fluorescence polarization, uHTS. Purified CSN, SCF-Nedd8-OG deneddylation. inhibition, % at 12.5 µM. 0.38% of 360,000 active;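 active means pattern-corrected inhibition above about 35%, with an unprinted fluorescence ratio check between 0.5 and 1.5, limit read from the data, passing the limit was not always enough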;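 further: 0% = enzyme with substrate and 100% = substrate without enzyme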
#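 Assay system: HEK293T-derived human Csn5 enzyme; quantity: 0.24 nM enzyme; medium: Tris/NaCl/DTT buffer, pH 7.5; also added: substrate SCFSkp2-Nedd8OG, 10 nM; doses: 12.5 µM compound; schedule: 90 min reaction at room temperature; signal: FP; read-out: % inhibition of substrate cleavage by Csn5; benchmarks: substrate-only high control, full reaction low control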
# Myeloid diff 2 – induction of myeloid progenitor differentiation, primary screen, cell-based, flow cytometry, MLPCN library. ER-HoxA9 myeloid progenitors, lysozyme-GFP differentiation. calls only at 10 µM. 1% of 360,000 active;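 active means normalized GFP-positive differentiation at or above the plate's own cutoff, the solvent-only control mean plus 3 SD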;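 further: cells exposed to compound for four days before flow analysis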
# TPT1 inhibitor – Candida albicans TPT1 enzyme inhibitors, primary screen, biochemical, fluorescence polarization | 0.81% of 300,000 active | inhibition, % at 5 µM | recombinant caTPT1, FP RNA substrate dephosphorylation | tRNA 2'-phosphotransferase TPT1 (Candida albicans SC5314);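 active means inhibition above the mean of all tested compounds plus 3 SD, set per screening campaign, cut at about 24% in these data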;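 further: plate controls were DMSO alone for no effect and ferristatin control at 100 nM for full effect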
# Myeloid diff CP1 – inducers of myeloid progenitor differentiation, confirmation, cell-based, GFP/Mac1 flow cytometry, cherry pick 01; shares compounds with Myeloid diff 2; ER-HoxA9 myeloid progenitors, GFP/Mac1 double-positive flow; calls only; 2% of 2,300 active;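 active means share of green or green-and-red cells above 9 and 9% in run 1 or 4 and 3% in run 2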
# GFP autofluor – compound fluorescence in myeloid differentiation counter-screen | shares compounds with Myeloid diff 2 | ER-HoxA9 myeloid progenitors, no estrogen, GFP autofluorescence flow cytometry; vehicle wells 0%, positive control 100% | fluorescence response, % (concentration not given with the values) | 7.4% of 2,300 active | AID 651707;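 active means over 5% cells positive for green fluorescent reporter, or over 2% positive for both it and APC stain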;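 further: range taken on the double positive population between DMSO and positive control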
# An asterisk follows results filed as active; i = inactive; . = no result shown; + = active, no number.
SMILES,HNF4A DNA FP,Rpn11 inh,CSN deneddyl inh,Myeloid diff 2,TPT1 inhibitor,Myeloid diff CP1,GFP autofluor
O=C1OC(c2ccc(O)cc2)(c2ccc(O)cc2)c2ccccc21,-1.8,-8.2,-0.9,i,3.7,.,.
COC(=O)C[C@H]1C=C[C@H](NC(=O)c2cccc(F)c2)[C@@H](CO)O1,-0.8,.,0.8,i,.,.,.
Cc1cccc(-c2nnc(-c3cccc(NC(=O)Cc4cccs4)c3)o2)c1,0.4,5.1,4.9,i,1.0,i,0.5
COc1cc(-c2nnc(-c3cc(-c4ccccc4)nc4ccccc34)o2)cc(OC)c1OC,-2.6,-0.1,-0.4,i,.,.,.
Cc1ccccc1N(CC(=O)NCCSCc1ccco1)S(C)(=O)=O,-2.5,1.7,-2.5,+,2.5,i,0.6
O=C(CCN1CCCC1=O)NC1CCCc2c1cnn2-c1ccc(F)cc1F (stereo not drawn),-2.3,14.7,-0.1,i,-0.3,.,.
CCN(CC)c1ccc(NC(=O)CCCOc2cccc(C)c2)cc1,0.8,2.3,-4.7,i,.,.,.
COc1cc(F)c(C2=CC(=O)C[C@H](c3ccc4c(c3)OCO4)C2)cc1F,0.1,1.6,-5.3,i,.,.,.
CC(=O)c1cccc(NC(=O)CNC(=O)Cc2ccccc2)c1,-0.1,2.8,-3.2,i,2.3,.,.
Cc1ccc(NC(=O)c2ccc(S(=O)(=O)NCc3cccnc3)cc2)c(C)c1,-2.5,-5.3,-0.8,i,4.8,.,.
O=C1ON=C(c2ccccc2)/C1=C\c1ccco1,-4.4,-5.5,1.8,i,19.4,.,.
O=C(NCc1ccccc1)C(c1ccc(C(F)(F)F)cc1)N1CCN(CCN2CCOCC2)CC1 (stereo not drawn),5.5,.,0.6,i,.,i,0.3
COc1cccc(C(=O)COC(=O)C(C)N2C(=O)c3ccccc3C2=O)c1 (stereo not drawn),-1.1,-1.8,4.0,i,-3.0,i,0.0
COc1cc(COCC(O)CN2CCN(CCN3C(=O)c4cccc5cccc(c45)C3=O)CC2)cc(OC)c1OC (stereo not drawn),-2.1,9.4,-6.8,+,1.4,i,0.9
Nc1nc2cc3c(cc2cc1C(=O)NCc1ccc(F)cc1)OCO3,-5.6,.,0.0,+,.,i,1.4
CCc1ccc2cc(C)cnc2n1,-2.4,-2.6,-4.8,i,.,.,.
COC(=O)C1=C(O)/C(=C\c2ccc(CNS(=O)(=O)c3ccc(Cl)cc3)o2)N=C1C,9.1,3.3,11.8,i,2.7,.,.
COc1ccc(NC(=O)c2cc(C3CCCCN3S(=O)(=O)c3ccc(F)cc3F)on2)c(C)c1 (stereo not drawn),0.6,-1.6,-8.1,i,.,.,.
CC(Oc1ccc(F)cc1)C(=O)N(CCC1=CCCCC1)c1c(N)n(Cc2ccccc2)c(=O)[nH]c1=O (stereo not drawn),1.8,3.5,-3.8,i,-3.0,.,.
COc1ccc(C(=O)C[n+]2ccc3c(c2)nc(-c2cc(OC)c(OC)cc2OC)n3C)cc1,0.4,-1.5,-6.2,i,-1.2,.,.
Cc1cccc(C)c1NC(=O)C(c1ccnc2ccccc12)N1CCN(CCN(C)C)CC1 (stereo not drawn),-0.3,.,-1.6,i,.,.,.
O=C(C[n+]1cccc2ccccc21)c1ccc(Br)cc1,5.9,.,5.0,+,11.0,i,1.2
CC1(C)Cn2c(nnc2-c2cccc(O)c2)S1,-2.0,-9.5,4.2,+,1.5,i,0.0
CCOc1ccccc1Nc1nc2ccccc2n1C(C)C,2.8,7.0,-14.3,i,3.1,.,.
CC(NC(=O)C1CCC(CNc2c(N3CCCCC3)c(=O)c2=O)CC1)c1ccccc1 (stereo not drawn),0.7,-3.3,-2.9,i,-2.8,.,.
SMILES,HNF4A DNA FP,Rpn11 inh,CSN deneddyl inh,Myeloid diff 2,TPT1 inhibitor,Myeloid diff CP1,GFP autofluor
Nc1ccc(NC(=O)c2ccccc2)c2c1C(=O)c1ccccc1C2=O,-2.4,-6.3,-2.5,i,-4.3,i,0.0
Cn1c(SCC(=O)NC(C)(C)C)nnc1-c1cccc(NC(=O)c2ccccc2F)c1,-1.1,-4.9,-1.0,i,-3.3,.,.
CCOC(=O)c1nc2sc3c(c2c(=O)[nH]1)CCCC3,-0.9,3.2,6.5,i,-1.2,.,.
COCCCNC(=O)c1ccc(Cn2c(=O)c3ccccc3n(Cc3ccccc3C#N)c2=O)cc1,-2.6,24.5,3.3,+,-0.4,i,0.3
O=c1cc(-c2ccsc2)oc2cc(-c3ccc4c(c3)OCO4)ccc12,1.1,34.8,20.9,i,.,.,.
CCOC(=O)C1=C(CSc2nc(CC)c(C)cc2C#N)OC(N)=C(C#N)C1c1ccccc1 (stereo not drawn),3.0,9.8,-0.1,i,3.7,.,.
CC(=O)Nc1ccc(OCCOc2ccc(/C=C3\C(=N)N4N=C(C)SC4=NC3=O)cc2)cc1,4.5,-0.8,6.8,i,2.8,.,.
Cc1ccc(OCCn2c(C)nc3ccccc32)cc1,0.5,-7.6,1.6,i,-4.5,i,0.3
COc1ccc(CCNc2c(C)c(C)nc3ncnn23)cc1,1.8,-0.7,-3.5,i,1.9,i,0.0
CC(NCCCOc1cccc2ccccc12)c1ccccc1 (stereo not drawn),2.6,-0.6,-4.5,i,-2.9,.,.
CCOC(=O)C1=CCN(S(=O)(=O)c2ccc(C)cc2)C1c1cccc(Cl)c1 (stereo not drawn),-1.6,4.4,-4.7,i,.,.,.
COc1cc(C(=O)OCC(=O)NC2CCCCC2)cc2c1OCCO2,1.5,1.7,1.8,+,.,i,0.6
COc1ccccc1N(O)C1CC(=O)N(c2ccc(F)cc2)C1=O (stereo not drawn),4.3,-1.4,3.4,i,-3.3,i,0.0
O=C(NNC(=O)c1ccco1)c1csc(N2CCOCC2)n1,-5.4,8.2,5.6,i,2.4,.,.
CCCCN(C(=O)c1ccc(C)cc1)c1c(N)n(CCC)c(=O)[nH]c1=O,0.1,-1.5,-3.8,i,0.3,.,.
O=C(NCc1ccccc1)C(C1CC1)n1c(=O)c(-c2cc3ccccc3[nH]2)nc2ccccc21 (stereo not drawn),-1.7,.,0.8,i,.,.,.
COc1cc(NC(=O)N[C@H](C(=O)O)C(C)C)cc(OC)c1,5.0,4.8,-0.9,+,-0.6,i,0.0
COC(=O)C1=CN(c2ccc(F)cc2)C(N)=C(C#N)C1c1ccc(-c2ccccc2)cc1 (stereo not drawn),1.6,.,1.5,i,.,.,.
O=C(Cc1cc(=O)[nH][nH]1)N/N=C/C(Cl)=C/c1ccccc1,0.8,5.8,-0.2,i,-0.1,i,0.5
